{"source": "ChEMBL document CHEMBL1649231", "about": "“In vitro activities of panduratin A against clinical Staphylococcus strains” (2009)", "assay_type_in_all_cases": "functional", "key": {"[1]": {"system": "Staphylococcus hominis", "experiment": "Antimicrobial activity against methicillin-resistant coagulase-negative Staphylococcus hominis assessed as susceptible isolates after 24 hrs by broth microdilution method"}, "[2]": {"system": "Staphylococcus simulans", "experiment": "Antimicrobial activity against methicillin-susceptible coagulase-negative Staphylococcus simulans assessed as susceptible isolates after 24 hrs by broth microdilution method", "procedure,_shortened": "(§1)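 Clinical isolates from blood, body fluids, pus, sputum or genital secretions, identified conventionally or by Vitek, were tested alongside ATCC 29213 and ATCC 12228 controls. CLSI M7-A6 broth microdilution in Mueller-Hinton broth used twofold dilutions from a 10% DMSO solution and 5 × 10^5 CFU/ml inoculum. Drug-free and uninoculated wells served as controls; incubation was aerobic at 37°C for 24 h. MIC was the lowest concentration with no visible growth.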"}, "[3]": {"system": "Staphylococcus haemolyticus", "experiment": "Antimicrobial activity against methicillin-susceptible coagulase-negative Staphylococcus haemolyticus assessed as susceptible isolates after 24 hrs by broth microdilution method"}, "[4]": {"system": "Mammaliicoccus sciuri", "experiment": "Antimicrobial activity against methicillin-resistant coagulase-negative Staphylococcus sciuri after 24 hrs by broth microdilution method", "procedure,_shortened": "(§2)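 Clinical isolates came from blood, body fluids, genital secretions, pus or sputum, identified conventionally or by Vitek. MICs were run by CLSI M7-A6 broth microdilution in Mueller-Hinton broth with 5 × 10^5 CFU/ml inoculum. Agents were twofold serially diluted, starting from 10% DMSO. Drug-free and uninoculated controls were included. Plates were incubated aerobically at 37°C for 24 h; MIC is the lowest concentration giving no visible growth.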"}, "[5]": {"system": "Staphylococcus simulans", "experiment": "Bactericidal activity against methicillin-resistant coagulase-negative Staphylococcus simulans after 24 hrs by plate counting method", "settings": "Staphylococcus simulans, 24 h", "procedure,_shortened": "(§3)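 Clinical staphylococcal isolates from patient body fluids, blood, genital secretions, pus or sputum; species by conventional methods or Vitek. Twofold dilutions in Mueller-Hinton broth, inoculum 5 × 10^5 CFU/ml, 37°C aerobic 24 h (CLSI M7-A6 microdilution). About 100 μl from each well without visible growth spread on MHA; 37°C 24 h. MBC = lowest concentration giving no growth on agar.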"}, "[6]": {"system": "Staphylococcus hominis", "experiment": "Antimicrobial activity against methicillin-susceptible coagulase-negative Staphylococcus hominis after 24 hrs by broth microdilution method", "procedure,_shortened": "as §2"}, "[7]": {"system": "Staphylococcus haemolyticus", "experiment": "Bactericidal activity against methicillin-susceptible coagulase-negative Staphylococcus haemolyticus after 24 hrs by plate counting method", "procedure,_shortened": "as §3"}, "[8]": {"system": "Staphylococcus hominis", "experiment": "Bactericidal activity against methicillin-susceptible coagulase-negative Staphylococcus hominis after 24 hrs by plate counting method", "procedure,_shortened": "as §3"}, "[9]": {"system": "Staphylococcus haemolyticus", "experiment": "Antimicrobial activity against methicillin-resistant coagulase-negative Staphylococcus haemolyticus assessed as susceptible isolates after 24 hrs by broth microdilution method"}, "[10]": {"system": "Staphylococcus aureus", "experiment": "Bactericidal activity against methicillin-susceptible Staphylococcus aureus after 24 hrs by plate counting method", "procedure,_shortened": "as §3"}, "[11]": {"system": "Staphylococcus epidermidis", "experiment": "Antimicrobial activity against methicillin-resistant coagulase-negative Staphylococcus epidermidis after 24 hrs by broth microdilution method", "procedure,_shortened": "as §2"}, "[12]": {"system": "Mammaliicoccus sciuri", "experiment": "Bactericidal activity against methicillin-susceptible coagulase-negative Staphylococcus sciuri after 24 hrs by plate counting method", "procedure,_shortened": "as §3"}, "[13]": {"system": "Staphylococcus aureus", "experiment": "Antimicrobial activity against methicillin-resistant Staphylococcus aureus assessed as susceptible isolates after 24 hrs by broth microdilution method"}, "[14]": {"system": "Staphylococcus epidermidis", "experiment": "Bactericidal activity against methicillin-susceptible coagulase-negative Staphylococcus epidermidis after 24 hrs by plate counting method", "procedure,_shortened": "as §3"}, "[15]": {"system": "Staphylococcus simulans", "experiment": "Antimicrobial activity against methicillin-resistant coagulase-negative Staphylococcus simulans after 24 hrs by broth microdilution method", "procedure,_shortened": "as §2"}, "[16]": {"system": "Staphylococcus hominis", "experiment": "Bactericidal activity against methicillin-resistant coagulase-negative Staphylococcus hominis after 24 hrs by plate counting method", "settings": "Staphylococcus hominis, 24 h"}, "[17]": {"system": "Staphylococcus haemolyticus", "experiment": "Antimicrobial activity against methicillin-susceptible coagulase-negative Staphylococcus haemolyticus after 24 hrs by broth microdilution method", "procedure,_shortened": "as §2"}, "[18]": {"system": "Staphylococcus simulans", "experiment": "Bactericidal activity against methicillin-susceptible coagulase-negative Staphylococcus simulans after 24 hrs by plate counting method", "procedure,_shortened": "as §3"}, "[19]": {"system": "Staphylococcus simulans", "experiment": "Antimicrobial activity against methicillin-susceptible coagulase-negative Staphylococcus simulans after 24 hrs by broth microdilution method", "procedure,_shortened": "as §2"}, "[20]": {"system": "Staphylococcus epidermidis", "experiment": "Antimicrobial activity against methicillin-susceptible coagulase-negative Staphylococcus epidermidis after 24 hrs by broth microdilution method", "procedure,_shortened": "as §2"}, "[21]": {"system": "Staphylococcus aureus", "experiment": "Bactericidal activity against methicillin-resistant Staphylococcus aureus after 24 hrs by plate counting method"}, "[22]": {"system": "Mammaliicoccus sciuri", "experiment": "Bactericidal activity against methicillin-resistant coagulase-negative Staphylococcus sciuri after 24 hrs by plate counting method", "settings": "Mammaliicoccus sciuri, 24 h", "procedure,_shortened": "as §3"}, "[23]": {"system": "Staphylococcus hominis", "experiment": "Antimicrobial activity against methicillin-resistant coagulase-negative Staphylococcus hominis after 24 hrs by broth microdilution method", "procedure,_shortened": "as §2"}, "[24]": {"system": "Staphylococcus epidermidis", "experiment": "Antimicrobial activity against methicillin-resistant coagulase-negative Staphylococcus epidermidis assessed as susceptible isolates after 24 hrs by broth microdilution method"}, "[25]": {"system": "Staphylococcus hominis", "experiment": "Antimicrobial activity against methicillin-susceptible coagulase-negative Staphylococcus hominis assessed as susceptible isolates after 24 hrs by broth microdilution method"}, "[26]": {"system": "Staphylococcus aureus", "experiment": "Antimicrobial activity against methicillin-susceptible Staphylococcus aureus after 24 hrs by broth microdilution method", "procedure,_shortened": "as §2"}, "[27]": {"system": "Staphylococcus haemolyticus", "experiment": "Antimicrobial activity against methicillin-resistant coagulase-negative Staphylococcus haemolyticus after 24 hrs by broth microdilution method", "procedure,_shortened": "as §2"}, "[28]": {"system": "Staphylococcus aureus", "experiment": "Antimicrobial activity against methicillin-resistant Staphylococcus aureus after 24 hrs by broth microdilution method", "procedure,_shortened": "as §2"}, "[29]": {"system": "Staphylococcus epidermidis", "experiment": "Antimicrobial activity against methicillin-susceptible coagulase-negative Staphylococcus epidermidis assessed as susceptible isolates after 24 hrs by broth microdilution method"}, "[30]": {"system": "Mammaliicoccus sciuri", "experiment": "Antimicrobial activity against methicillin-susceptible coagulase-negative Staphylococcus sciuri assessed as susceptible isolates after 24 hrs by broth microdilution method", "procedure,_shortened": "as §1"}, "[31]": {"system": "Staphylococcus aureus", "experiment": "Antimicrobial activity against methicillin-susceptible Staphylococcus aureus assessed as susceptible isolates after 24 hrs by broth microdilution method"}, "[32]": {"system": "Mammaliicoccus sciuri", "experiment": "Antimicrobial activity against methicillin-susceptible coagulase-negative Staphylococcus sciuri after 24 hrs by broth microdilution method", "procedure,_shortened": "as §2"}, "[33]": {"system": "Staphylococcus haemolyticus", "experiment": "Bactericidal activity against methicillin-resistant coagulase-negative Staphylococcus haemolyticus after 24 hrs by plate counting method", "settings": "Staphylococcus haemolyticus, 24 h"}, "[34]": {"system": "Staphylococcus epidermidis", "experiment": "Bactericidal activity against methicillin-resistant coagulase-negative Staphylococcus epidermidis after 24 hrs by plate counting method", "settings": "Staphylococcus epidermidis, 24 h"}}}
{"molecule": "CC(=O)NC[C@H]1CN(c2ccc(N3CCOCC3)c(F)c2)C(=O)O1", "note": "[LINEZOLID]", "values": [{"measurement": "Activity", "setting": "[1]", "result": 100, "unit": "%"}, {"measurement": "Activity", "setting": "[2]", "result": 96, "unit": "%"}, {"measurement": "Activity", "setting": "[3]", "result": 96, "unit": "%"}, {"measurement": "MIC50", "setting": "[4]", "result": 0.25, "unit": "µg/mL"}, {"measurement": "MIC90", "setting": "[4]", "result": 2, "unit": "µg/mL"}, {"measurement": "MBC", "setting": "[5]", "result": 0.5, "unit": "µg/mL"}, {"measurement": "MIC50", "setting": "[6]", "result": 0.25, "unit": "µg/mL"}, {"measurement": "MIC90", "setting": "[6]", "result": 4, "unit": "µg/mL"}, {"measurement": "MBC50", "setting": "[7]", "result": 2, "unit": "µg/mL"}, {"measurement": "MBC90", "setting": "[7]", "result": 4, "unit": "µg/mL"}, {"measurement": "MBC", "setting": "[7]; Staphylococcus haemolyticus, 24 h", "result": 0.25, "unit": "µg/mL"}, {"measurement": "MBC50", "setting": "[8]", "result": 2, "unit": "µg/mL"}, {"measurement": "MBC90", "setting": "[8]", "result": 4, "unit": "µg/mL"}, {"measurement": "MBC", "setting": "[8]; Staphylococcus hominis, 24 h", "result": 0.25, "unit": "µg/mL"}, {"measurement": "Activity", "setting": "[9]", "result": 100, "unit": "%"}, {"measurement": "MBC50", "setting": "[10]", "result": 8, "unit": "µg/mL"}, {"measurement": "MBC90", "setting": "[10]", "result": 32, "unit": "µg/mL"}, {"measurement": "MBC", "setting": "[10]; Staphylococcus aureus, 24 h", "result": 2, "unit": "µg/mL"}, {"measurement": "MIC50", "setting": "[11]", "result": 0.25, "unit": "µg/mL"}, {"measurement": "MIC90", "setting": "[11]", "result": 2, "unit": "µg/mL"}, {"measurement": "MBC50", "setting": "[12]", "result": 2, "unit": "µg/mL"}, {"measurement": "MBC90", "setting": "[12]", "result": 4, "unit": "µg/mL"}, {"measurement": "MBC", "setting": "[12]; Mammaliicoccus sciuri, 24 h", "result": 0.25, "unit": "µg/mL"}, {"measurement": "Activity", "setting": "[13]", "result": 100, "unit": "%"}, {"measurement": "MBC50", "setting": "[14]", "result": 2, "unit": "µg/mL"}, {"measurement": "MBC90", "setting": "[14]", "result": 4, "unit": "µg/mL"}, {"measurement": "MBC", "setting": "[14]; Staphylococcus epidermidis, 24 h", "result": 0.25, "unit": "µg/mL"}, {"measurement": "MIC50", "setting": "[15]", "result": 0.25, "unit": "µg/mL"}, {"measurement": "MIC90", "setting": "[15]", "result": 2, "unit": "µg/mL"}, {"measurement": "MBC", "setting": "[16]", "result": 0.5, "unit": "µg/mL"}, {"measurement": "MIC50", "setting": "[17]", "result": 0.25, "unit": "µg/mL"}, {"measurement": "MIC90", "setting": "[17]", "result": 4, "unit": "µg/mL"}, {"measurement": "MBC50", "setting": "[18]", "result": 2, "unit": "µg/mL"}, {"measurement": "MBC90", "setting": "[18]", "result": 4, "unit": "µg/mL"}, {"measurement": "MBC", "setting": "[18]; Staphylococcus simulans, 24 h", "result": 0.25, "unit": "µg/mL"}, {"measurement": "MIC50", "setting": "[19]", "result": 0.25, "unit": "µg/mL"}, {"measurement": "MIC90", "setting": "[19]", "result": 4, "unit": "µg/mL"}, {"measurement": "MIC50", "setting": "[20]", "result": 0.25, "unit": "µg/mL"}, {"measurement": "MIC90", "setting": "[20]", "result": 4, "unit": "µg/mL"}, {"measurement": "MBC90", "setting": "[21]", "result": 16, "unit": "µg/mL"}, {"measurement": "MBC", "setting": "[21]; Staphylococcus aureus, 24 h", "result": 8, "unit": "µg/mL"}, {"measurement": "MBC", "setting": "[22]", "result": 0.5, "unit": "µg/mL"}, {"measurement": "MIC50", "setting": "[23]", "result": 0.25, "unit": "µg/mL"}, {"measurement": "MIC90", "setting": "[23]", "result": 2, "unit": "µg/mL"}, {"measurement": "Activity", "setting": "[24]", "result": 100, "unit": "%"}, {"measurement": "Activity", "setting": "[25]", "result": 96, "unit": "%"}, {"measurement": "MIC50", "setting": "[26]", "result": 1, "unit": "µg/mL"}, {"measurement": "MIC90", "setting": "[26]", "result": 4, "unit": "µg/mL"}, {"measurement": "MIC50", "setting": "[27]", "result": 0.25, "unit": "µg/mL"}, {"measurement": "MIC90", "setting": "[27]", "result": 2, "unit": "µg/mL"}, {"measurement": "MIC50", "setting": "[28]", "result": 1, "unit": "µg/mL"}, {"measurement": "MIC90", "setting": "[28]", "result": 2, "unit": "µg/mL"}, {"measurement": "Activity", "setting": "[29]", "result": 96, "unit": "%"}, {"measurement": "Activity", "setting": "[30]", "result": 96, "unit": "%"}, {"measurement": "Activity", "setting": "[31]", "result": 96, "unit": "%"}, {"measurement": "MIC50", "setting": "[32]", "result": 0.25, "unit": "µg/mL"}, {"measurement": "MIC90", "setting": "[32]", "result": 4, "unit": "µg/mL"}, {"measurement": "MBC", "setting": "[33]", "result": 0.5, "unit": "µg/mL"}, {"measurement": "MBC", "setting": "[34]", "result": 0.5, "unit": "µg/mL"}]}
